Assay results pooled from the literature.
Lines come from different studies, so protocols differ.
ST14: Suppressor of tumorigenicity 14 protein (ST14, Homo sapiens, UniProt Q9Y5Y6)
CDK2 with cyclin A2: Cyclin-dependent kinase 2, with cyclin A2 (CDK2, Homo sapiens, UniProt P24941)

Compound | target | assay | setting | endpoint | value
N=C(N)NCCC[C@H](NC(=O)[C@@H](NC(=O)[C@H](Cc1cscn1)NC(=O)CCc1ccccc1)C(c1ccccc1)c1ccccc1)C(=O)c1nc2ccccc2s1 | ST14 | enzyme activity, inhibitor | 0.1 µM | remaining activity | 76%
CNc1ncc2c(/C=C/C(=O)N3CCC(OC)CC3)nn(Cc3cccc(C(F)(F)F)c3)c2n1 | Cyclin-dependent kinase 8, with cyclin C (CDK8, Homo sapiens, UniProt P49336) | enzyme activity, inhibitor, radiometric | 1 µM | remaining activity | 105%
CNC(=O)c1cc(Oc2ccc(NC(=O)Nc3ccc(Cl)c(C(F)(F)F)c3)cc2)ccn1 | CDK2 with cyclin A2 | enzyme activity, inhibitor | 5 nM | inhibition | 27.6%
N=C(N)NCCC[C@H](NC(=O)[C@@H](NC(=O)[C@H](Cc1cscn1)NC(=O)CCc1ccccc1)C1CCCCC1)C(=O)c1nc2ccccc2s1 | ST14 | enzyme activity, inhibitor | 0.1 µM | remaining activity | 32%
COc1cc(-c2cncc3c2CN(C)Cc2cc(N4CCNCC4)ccc2-3)cc(OC)c1OC | Vascular endothelial growth factor receptor 3 (FLT4, Homo sapiens, UniProt P35916) | enzyme activity, inhibitor | 1 µM | remaining activity | 86%
CC(=O)Nc1c(N)nc(SCC(=O)NN)[nH]c1=O | CDK2 with cyclin A2 | enzyme activity, inhibitor | 1 nM | inhibition | 8.32%
C=CC(=O)N1CCC(COCC(=O)N2CCN(c3nc(-c4cnc(N)nc4C(F)F)nc(N4CCOC[C@@H]4C)n3)CC2)CC1 | Protein kinase C eta type (PRKCH, Homo sapiens, UniProt P24723) | binding, competition with immobilised ligand | 1 µM | remaining binding | 100%
CC(=O)Nc1c(N)nc(SCC(=O)N/N=C/c2ccc([N+](=O)[O-])cc2)[nH]c1=O | CDK2 with cyclin A2 | enzyme activity, inhibitor | 0.1 µM | inhibition | 37.6%
CCC[C@H](NC(=O)[C@H](Cc1cscn1)NC(=O)CCc1ccccc1)C(=O)N[C@@H](CCCNC(=N)N)C(=O)c1nc2ccccc2s1 | ST14 | enzyme activity, inhibitor | 0.1 µM | remaining activity | 45%
Cc1cc([C@@H](C)Nc2ccccc2C(=O)O)c2nc(N3CCC(F)(F)CC3)c(C#N)c(=O)n2c1 | Angiopoietin-1 receptor (TEK, Homo sapiens, UniProt Q02763) | binding, competition with immobilised ligand | 1 µM | remaining binding | 60%
